Experiment [1] deals with T1, Lethal factor (Bacillus anthracis, UniProt P15917).
T1 sequence (P15917 whole entry): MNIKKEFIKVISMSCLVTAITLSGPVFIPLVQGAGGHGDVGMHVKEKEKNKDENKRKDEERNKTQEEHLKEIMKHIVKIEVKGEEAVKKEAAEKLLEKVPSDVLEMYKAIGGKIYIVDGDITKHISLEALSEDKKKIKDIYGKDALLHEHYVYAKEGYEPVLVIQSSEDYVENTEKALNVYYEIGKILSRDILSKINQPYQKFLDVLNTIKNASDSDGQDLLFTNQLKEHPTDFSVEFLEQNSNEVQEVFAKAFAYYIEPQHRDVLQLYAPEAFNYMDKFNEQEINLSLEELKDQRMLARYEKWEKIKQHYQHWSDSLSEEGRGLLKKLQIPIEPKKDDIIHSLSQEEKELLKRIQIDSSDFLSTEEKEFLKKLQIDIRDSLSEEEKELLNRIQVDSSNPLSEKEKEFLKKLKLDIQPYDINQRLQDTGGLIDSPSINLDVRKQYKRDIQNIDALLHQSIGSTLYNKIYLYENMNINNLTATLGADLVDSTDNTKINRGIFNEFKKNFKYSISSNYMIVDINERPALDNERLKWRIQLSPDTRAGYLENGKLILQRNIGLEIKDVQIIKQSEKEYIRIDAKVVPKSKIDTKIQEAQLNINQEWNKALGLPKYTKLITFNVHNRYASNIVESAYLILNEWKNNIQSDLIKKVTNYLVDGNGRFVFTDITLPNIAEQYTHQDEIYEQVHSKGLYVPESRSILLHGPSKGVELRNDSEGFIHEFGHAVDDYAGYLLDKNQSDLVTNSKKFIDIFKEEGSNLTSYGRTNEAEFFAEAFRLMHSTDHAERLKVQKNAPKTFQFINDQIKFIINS
In words: Inhibition of Bacillus anthracis lethal factor protease using substrate containing CyPet and YPet linked by RRKKVYPYPMEGTIA sequence preincubated for 30 mins followed by substrate addition measured every 2 mins for 3 hrs by FRET assay. The method, boiled down: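 Purified LF (50 nM) in pH 7.2 buffer (10 μM CaCl2, 10 μM MgCl2, 20 μM ZnCl2, 20 mM sodium phosphate, 100 mM NaCl) preincubated at room temperature with inhibitor (1 nM–10 μM). FRET substrate added to 10 nM final. Read at 405 nm excitation, 535 nm intensity ratio It/I0. Initial velocities were normalised to uninhibited LF, and IC50 came from a variable-slope log(inhibitor)–response fit.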

Experiment [2] addresses T1, Lethal factor. Kind of experiment: Non-competitive inhibition of Bacillus anthracis lethal factor protease using substrate containing CyPet and YPet linked by RRKKVYPYPMEGTIA sequence preincubated for 30 mins followed by substrate addition measured every 2 mins for 3 hrs by FRET assay. The method, boiled down: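 Ki was derived from the IC50 with the non-competitive tight-binding relation Ki = IC50 − E0/2, where E0 is the enzyme concentration (50 nM LF). The IC50 comes from the FRET assay: pH 7.2 Ca/Mg/Zn phosphate–NaCl buffer, inhibitor 1 nM–10 μM, 10 nM substrate, 405 nm excitation, 535 nm read, initial velocities fitted to a variable-slope curve.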

Molecules are shown by their SMILES. Residues, ends and D or L forms follow the SMILES beside them.

With `CC[C@H](C)[C@H](NC(=O)[C@H](CS)NC(=O)[C@H](CC(=O)O)NC(=O)[C@H](CS)NC(=O)[C@H](CO)NC(=O)[C@H](CO)NC(=O)[C@H](CCCNC(=N)N)NC(=O)CNC(=O)[C@H](CS)NC(=O)[C@H](Cc1ccccc1)NC(=O)[C@H](CS)NC(=O)[C@H](CCCNC(=N)N)NC(=O)[C@H](CS)NC(=O)[C@H](Cc1ccccc1)NC(=O)CN)C(=O)N[C@@H](CS)C(=O)N[C@H](C(=O)N[C@@H](CCCNC(=N)N)C(=O)O)[C@@H](C)O` (H-GFCRCFCGRSSCDCICTR-OH), the IC50 (usually the midpoint of a concentration-inhibition curve) on Lethal factor [1] amounted to 1200 nM. The affinity on Lethal factor [2] corresponds to a Ki of 1170 nM.

In turn, `CC[C@H](C)[C@H](NC(=O)[C@H](CS)NC(=O)[C@H](CCCNC(=N)N)NC(=O)[C@H](CS)NC(=O)[C@@H](NC(=O)CNC(=O)[C@H](Cc1cnc[nH]1)NC(=O)[C@H](CC(C)C)NC(=O)[C@H](CS)NC(=O)[C@H](C)NC(=O)[C@H](CS)NC(=O)[C@H](CCCNC(=N)N)NC(=O)[C@H](CS)NC(=O)[C@H](Cc1ccccc1)NC(=O)CN)C(C)C)C(=O)N[C@@H](CS)C(=O)N[C@H](C(=O)N[C@@H](CCCNC(=N)N)C(=O)O)[C@@H](C)O` (H-GFCRCACLHGVCRCICTR-OH) gave an IC50 at Lethal factor [1] of 971 nM. The Ki (usually a dissociation constant, usually derived from enzyme kinetics or from competition with a known ligand) on Lethal factor [2] is 946 nM.

On Lethal factor [1], `CC[C@H](C)[C@H](NC(=O)[C@H](CS)NC(=O)[C@H](CCCNC(=N)N)NC(=O)[C@H](CS)NC(=O)[C@@H](NC(=O)CNC(=O)[C@H](CCCNC(=N)N)NC(=O)[C@H](CCCNC(=N)N)NC(=O)[C@H](CS)NC(=O)[C@H](CC(C)C)NC(=O)[C@H](CS)NC(=O)[C@H](CCCNC(=N)N)NC(=O)[C@H](CS)NC(=O)[C@H](Cc1ccccc1)NC(=O)CN)C(C)C)C(=O)N[C@@H](CS)C(=O)N[C@H](C(=O)N[C@@H](CCCNC(=N)N)C(=O)O)[C@@H](C)O` (H-GFCRCLCRRGVCRCICTR-OH) showed an IC50 of 406 nM. Further, on Lethal factor [2], the Ki is 381 nM.

Turning to `CC[C@H](C)[C@H](NC(=O)[C@H](CS)NC(=O)[C@H](Cc1c[nH]c2ccccc12)NC(=O)[C@H](CS)NC(=O)CNC(=O)[C@H](Cc1ccc(O)cc1)NC(=O)[C@H](CCCNC(=N)N)NC(=O)[C@H](CO)NC(=O)[C@H](CS)NC(=O)[C@@H]1CCCN1C(=O)[C@H](CS)NC(=O)[C@H](CCCNC(=N)N)NC(=O)[C@H](CS)NC(=O)[C@H](Cc1ccccc1)NC(=O)CN)C(=O)N[C@@H](CS)C(=O)N[C@H](C(=O)N[C@@H](CCCNC(=N)N)C(=O)O)[C@@H](C)O` (H-GFCRCPCSRYGCWCICTR-OH), at Lethal factor [1], the IC50 came out at 971 nM. Also, affinity on Lethal factor [2] was put at a Ki of 946 nM.

For the origin of these results see ChEMBL document CHEMBL4184151, “In-cell production of a genetically-encoded library based on the θ-defensin RTD-1 using a bacterial expression system” (Bioorg Med Chem, 2018).
